Data on 14 compounds can be found in ChEMBL document CHEMBL1687872, “Synthesis, molecular docking and binding studies of selective serotonin transporter inhibitors” (Eur J Med Chem, 2011).

Bounds are passed on as bounds.

A short description of experiment [1]: Displacement of [3H]-paroxetine from SERT in rabbit cortical membrane. The experiment is classed as cell membranes, Oryctolagus cuniculus. In a few lines: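 Competition against [3H]paroxetine (Kd 56.00 pM) on rabbit frontal cortex membranes, in duplicate, at least seven test concentrations from ethanol stocks diluted in Tris-HCl saline buffer; filtration and scintillation counting; Ki calculated by Cheng-Prusoff, mean ± s.e.m. of three independent experiments.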

Experiment [2] in a line: Displacement of [3H]-WIN 35,428 from DAT in rabbit striatal membrane. The class given is cell membranes, Oryctolagus cuniculus, Striatum. An outline of the steps:
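Rabbit striatal membranes (0.2 mg protein) in 50 mM Tris-HCl pH 7.4, 120 mM NaCl, 5 mM KCl with 0.5–2 nM [3H]WIN 35,428 (Kd 6.1 nM), 2 h at 4 °C; dopamine defines nonspecific binding; filtration over polyethylenimine-soaked GF/C filters, scintillation counting; ≥7 concentrations; Ki via Cheng-Prusoff, mean ± s.e.m. of three experiments in duplicate.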

Experiment [3] is described as follows: Displacement of [3H]-Nisoxetine from NET in rabbit cortical membrane. The class given is cell membranes, Oryctolagus cuniculus. On the technique in general: In a radioligand displacement assay an active substance lowers the binding of a labelled ligand.
For experiment [4], the species on record is Oryctolagus cuniculus. Description: Ratio of Ki for NET in rabbit cortical membrane to Ki for SERT in rabbit cortical membrane. The experiment is classed as cell membranes. An outline of the steps:
(§1)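 Ratio of the radioligand-binding Ki values from rabbit membranes: DAT ([3H]WIN 35,428, striatum) or NET ([3H]nisoxetine, cortex) Ki divided by SERT ([3H]paroxetine, cortex) Ki.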

The species entered for experiment [5] is Oryctolagus cuniculus. Description: Ratio of Ki for DAT in rabbit striatal membrane to Ki for SERT in rabbit cortical membrane. The class given is cell membranes. In a few lines: as §1

As to `Fc1ccc(CO/N=C2/CNCCC2c2ccc(F)cc2)cc1` (racemic), the Ki – broadly, a measure of affinity in units of concentration, obtained from inhibition or displacement – in experiment [1] came out at 28.7 nM; in experiment [2], 9460 nM; in experiment [3] it was 13400 nM. The results for the Ratio Ki in the experiment filed under Oryctolagus cuniculus [4] and in the experiment listed under Oryctolagus cuniculus [5] were 466 and 329, respectively.

The compound `Fc1ccc(C(OCCN2CCN(CCCc3ccccc3)CC2)c2ccc(F)cc2)cc1` [VANOXERINE] had a Ki in experiment [2] of 1.5 nM.

In experiment [3], `CNCCC(Oc1ccccc1OC)c1ccccc1` (configuration not stated) [NISOXETINE] returned an inhibitory constant (Ki) of 3.5 nM.

Regarding `Fc1ccc(CO/N=C2\CNCCC2c2ccc(C(F)(F)F)cc2)cc1` (racemic), the Ki in experiment [1] came out at 396 nM; in experiment [2] it was 2800 nM. In the experiment listed under Oryctolagus cuniculus [5], the Ratio Ki is 7.

`Fc1ccc([C@@H]2CCNC[C@H]2COc2ccc3c(c2)OCO3)cc1` [PAROXETINE]: the inhibition constant (Ki) in experiment [1] turned out to be 0.31 nM; in experiment [2], 769 nM; in experiment [3], 80 nM. The Ratio Ki was 258 in the experiment listed under Oryctolagus cuniculus [4] and 2480 in the experiment filed under Oryctolagus cuniculus [5].

With `Fc1ccc(CO/N=C2\CNCCC2c2ccc(F)cc2)cc1` (racemic), the Ki in experiment [1] worked out at 306 nM; in experiment [2], 3190 nM. In the experiment listed under Oryctolagus cuniculus [5], the Ratio Ki was found to be 10.

In the case of `Fc1ccc(C2CCNC/C2=N/OCc2ccc(C(F)(F)F)cc2)cc1` (racemic), the inhibitory constant (Ki) is 98.4 nM in experiment [1], above 100000 nM in experiment [2] and 19500 nM in experiment [3]. The results for the Ratio Ki in the experiment listed under Oryctolagus cuniculus [4] and in the experiment listed under Oryctolagus cuniculus [5] were 198 and above 1000, respectively.

On to `CNCC[C@@H](Oc1ccc(C(F)(F)F)cc1)c1ccccc1` [R-FLUOXETINE], for which the Ki turned out to be 5.8 nM in experiment [1], 4000 nM in experiment [2] and 609 nM in experiment [3]. Besides, the figures for the Ratio Ki in the experiment filed under Oryctolagus cuniculus [4] and in the experiment filed under Oryctolagus cuniculus [5] were 105 and 670, respectively.

`FC(F)(F)c1ccc(C2CCNC/C2=N\OCc2ccccc2Cl)cc1` (racemic): the inhibition constant (Ki) in experiment [1] was 96.6 nM; in experiment [2], 4200 nM. Also, in the experiment listed under Oryctolagus cuniculus [5], the Ratio Ki was 43.

Regarding `FC(F)(F)c1ccc(C2CCNC/C2=N/OCc2ccccc2Cl)cc1` (racemic), the Ki in experiment [1] is 10.3 nM; in experiment [2], above 100000 nM; in experiment [3], 10000 nM. The Ratio Ki in the experiment listed under Oryctolagus cuniculus [4] was 972; in the experiment listed under Oryctolagus cuniculus [5] it was above 9000.

Take `Fc1ccc(CO/N=C2/CNCCC2c2ccc(C(F)(F)F)cc2)cc1` (configuration not stated): the values for the inhibition constant (Ki) in experiment [1], in experiment [2] and in experiment [3] were 96.8 nM, above 100000 nM and 9300 nM, respectively. Moreover, the Ratio Ki was 96 in the experiment listed under Oryctolagus cuniculus [4] and above 1000 in the experiment filed under Oryctolagus cuniculus [5].

`Fc1ccc(C2CCNC/C2=N/OCc2ccccc2Cl)cc1` (racemic): the Ki is 22.6 nM in experiment [1], 12900 nM in experiment [2] and 11200 nM in experiment [3]. Further, the results for the Ratio Ki in the experiment filed under Oryctolagus cuniculus [4] and in the experiment filed under Oryctolagus cuniculus [5] were 496 and 571, respectively.

As to `Fc1ccc(C2CCNC/C2=N\OCc2ccccc2Cl)cc1` (racemic), the Ki came out at 81.1 nM in experiment [1] and 3800 nM in experiment [2]. For the same compound, the Ratio Ki in the experiment listed under Oryctolagus cuniculus [5] stood at 47.

As for `Fc1ccc(C2CCNC/C2=N\OCc2ccc(C(F)(F)F)cc2)cc1` (racemic), the inhibition constant (Ki) in experiment [1] is 139 nM; in experiment [2], 6200 nM. Also, in the experiment filed under Oryctolagus cuniculus [5], the Ratio Ki stood at 45.
